UCH37 DUB inh: blocks the human deubiquitinase UCH37. inhibition, % (concentration not given with the values). purified proteasome/UCH37, Ub-AMC cleavage fluorescence. 0.33% of 330,000 active;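 active = mean inhibition over replicate wells above about 20%, limit read from the data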;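 note: 0% = compound-free wells with enzyme and 100% = wells lacking proteasome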
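Signal – fluorescence, ex 355 nm, em 460 nm · System – Proteasome-bound UCH37 · Input – 0.15 nM proteasome as dispensed · Timing – 30 min preincubation with enzyme, 25 min cleavage at room temperature · Read-out basis – percent inhibition of cleavage signal versus uninhibited and no-proteasome wells · Medium – Tris-HCl pH 7.4 with ATP-MgCl2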
FAS-TE inh: blocks the thioesterase domain of human fatty acid synthase; P49327; recombinant FAS-TE, OMFH fluorogenic substrate, fluorescence endpoint; inhibition, % at 15 µM; 0.67% of 360,000 active;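 active = compounds whose normalised, plate-corrected inhibition of enzyme fluorescence in the single-dose primary screen is 50% or more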;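 note: 0% = DMSO with enzyme and 100% = substrate without enzyme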
M18AAP inhibitor: blocks P. falciparum M18 aspartyl aminopeptidase. 1.2% of 290,000 active. recombinant PfM18AAP, H-Glu-NHMec fluorogenic cleavage. inhibition, % at 7.35 µM. AID 1822;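 active = inhibition above the campaign mean inhibition over all tested compounds plus 3 SD, cut at about 28% in these data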;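 note: 0% = plate median of test compound wells and 100% = 2 mM ZnCl2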
HDAC3 inhib: inhibitors of human histone deacetylase 3. inhibition, % at 8.3 µM. O15379. recombinant HDAC3, fluorogenic peptide/trypsin coupled, fluorescence. AID 2718. 0.15% of 320,000 active; in the data active = inhibition above about 26%, passing the limit was not always enough; inconclusive = no clear call, values can overlap the other calls
Target sequence (O15379 whole entry, looked up): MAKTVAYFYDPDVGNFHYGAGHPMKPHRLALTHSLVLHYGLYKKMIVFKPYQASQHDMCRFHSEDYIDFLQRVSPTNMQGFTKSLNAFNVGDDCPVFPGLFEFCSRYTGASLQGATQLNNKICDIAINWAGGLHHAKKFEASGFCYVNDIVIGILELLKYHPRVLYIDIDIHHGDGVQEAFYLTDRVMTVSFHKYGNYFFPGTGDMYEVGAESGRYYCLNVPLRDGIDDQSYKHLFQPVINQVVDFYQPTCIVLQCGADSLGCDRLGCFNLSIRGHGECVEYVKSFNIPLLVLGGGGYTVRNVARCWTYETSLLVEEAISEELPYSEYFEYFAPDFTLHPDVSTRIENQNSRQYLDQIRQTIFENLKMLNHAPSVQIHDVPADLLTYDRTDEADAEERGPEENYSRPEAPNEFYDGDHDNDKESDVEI
Rtt109 Vps75: C. albicans Rtt109 histone acetyltransferase inhibition; inhibition, % at 34.9 µM; AID 540336; 0.16% of 330,000 active; purified Rtt109/Vps75, ThioGlo CoA-SH fluorescence, 4 h;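 active = inhibition of at least 50% in every replicate; inconclusive = best replicate reaches 50% inhibition but some replicates fall short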
ALR H2O2 inh: inhibitors of human sulfhydryl oxidase ALR. purified ALR, DTT oxidation, H2O2 HRP-luminol luminescence. inhibition, % (test concentration not listed). 3.8% of 290,000 active. AID 485317;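 active = mean replicate inhibition above about 79%, with every replicate also reaching it, limit read from the data; inconclusive = only one of the two criteria met; inactive = mean below limit and not every replicate reaching it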
Active calls of the source: *; ? = inconclusive; . = no result given. An excerpt weighted towards active compounds, which were near 4.6% of everything screened.

SMILES	UCH37 DUB inh	FAS-TE inh	M18AAP inhibitor	HDAC3 inhib	Rtt109 Vps75	ALR H2O2 inh
Cc1ccc(C=NNC(=O)c2ccncc2)o1	18	.	.	.	.	.
COc1cc(C=NNC(=O)COc2ccc(Cl)cc2)ccc1OS(=O)(=O)c1ccc(C)cc1	2	.	.	.	.	.
C=CCn1cc(C=NNC(=O)c2cc3c(ccc4ccccc43)o2)c2ccccc21	-30	.	.	.	.	.
CCOC(=O)c1[nH]c2ccccc2c1NC(C)=O	4	-11	.	-7	12	-7
COc1ccccc1OCCC(=O)OCC(=O)NCc1ccc(F)cc1	0	-5	.	1	0	.
COc1ccc(C=NNc2nc(-c3cccc(S(=O)(=O)N4CCCC4)c3)cs2)cc1OC	-22	.	.	.	.	.
CCc1sc(NS(C)(=O)=O)nc1-c1ccccc1	3	-9	2	-4	1	98*
COc1cc(Nc2c3c(nc4ccccc24)CCCC3)cc(OC)c1OC	4	5	3	1	4	98*
COc1ccc(N2CCN(C(=O)CCS(=O)(=O)c3ccc(C)cc3)CC2)cc1	2	4	6	-6	5	88*
C/C(CC(=O)NCc1ccco1)=N\NC(=O)CC#N	.	-4	30*	-11	4	10
CCC(C)C(C)=NNC(=O)c1cn(-c2ccccc2)nc1-c1ccccc1 (centres undefined)	1	.	.	.	.	.
COc1cccc(C=Nc2nc3ccccc3n2C)c1O	4	.	.	.	.	.
C/C(=N/NC(=O)c1ccccn1)c1ccc(O)cc1	.	-4	-1	4	-5	99*
O=C(NCCc1c[nH]c2ccccc12)C(=O)NCC(c1cccnc1)N1CCN(c2ccccc2)CC1 (centres undefined)	5	-1	-9	2	3	18
O=C(CSCc1ccc([N+](=O)[O-])cc1)NN=Cc1ccncc1	2	.	.	.	.	.
O=C(C1=C(O)C(=O)N(c2nccs2)C1c1ccccc1)c1cc2ccccc2o1 (centres undefined)	5	-114	13	7	?	96*
Fc1ccc(NC(=S)Nc2ccc(Br)cc2)cc1	3	9	-5	.	55*	.
COc1cc(SC)ccc1C(=O)Nc1c(C)cccc1C	1	4	5	1	-5	.
CCN(CC)S(=O)(=O)c1cccc(C(=O)NN=C2CCCC(=O)C2)c1	7	.	.	.	.	.
O=C(CSc1ncnc2ccccc12)Nc1ccc2c(c1)OCO2	8	4	1	6	15	98*
COc1ccccc1N1CSC2=C(C#N)C(c3ccc(SC)cc3)CC(=O)N2C1 (centres undefined)	5	6	30*	?	2	.
CCCC(=NNC(=O)c1ccccc1C)c1ccccc1	5	.	.	.	.	.
Cc1ccc(NC(=O)C2CCCN(S(=O)(=O)c3cnc[nH]3)C2)cc1C (centres undefined)	3	-9	4	3	-3	98*
CC(=O)Nc1cccc(NC(=O)c2cccc(Cl)c2)c1	.	-2	.	.	.	.
O=c1cc(O)nc(-c2ccc(Cl)cc2)s1	2	-4	9	8	-4	93*
SMILES	UCH37 DUB inh	FAS-TE inh	M18AAP inhibitor	HDAC3 inhib	Rtt109 Vps75	ALR H2O2 inh
COc1ccc(CNC(=O)C(C)OC(=O)CON=C(C)c2ccc3c(c2)OCO3)cc1 (centres undefined)	1	.	.	.	.	.
O=C1NC2(CCCCC2)C(=O)N1N=Cc1ccccc1Br	5	.	.	.	.	.
O=c1cc(-c2ccccc2)cc(-c2ccccc2)n1O	1	-4	.	11	2	98*
CCc1c(O)nc(SCC(=O)N2CCOCC2)n(-c2ccccc2)c1=O	2	-15	4	?	-328	96*
CCOC(=O)N1CCN(c2c(NCCCN(CC)c3cccc(C)c3)c(=O)c2=O)CC1	2	-1	-5	4	13	99*
COc1ccc(Nc2c(-c3ccc(C)cc3)nc3cnccn23)cc1	-59	6	5	0	12	99*
COc1cccc(NC(=O)C(=O)NN=Cc2ccc3c(c2)OCO3)c1	5	.	.	.	.	.
COC(=O)c1c(NC(=O)c2nc3ccccc3s2)sc2c1CCN(C(C)=O)C2	-5	9	-7	-4	-3	-3
OC(c1cccc(Cl)c1)c1nccc2ccccc12 (centres undefined)	3	4	0	5	-2	.
Cc1nc(Cl)cc(N/N=C/c2ccc(O)cc2)n1	.	-1	4	15	0	99*
CC(=NNC(=O)COc1ccccc1)c1cccs1	2	.	.	.	.	.

Bioassay records (PubChem)
